Experimental data collected from several papers.
Protocols differ between the studies behind these lines.
Nuclear receptor subfamily 4 group A member 2: Nuclear receptor subfamily 4 group A member 2 (Homo sapiens, UniProt P43354)
IRAK4: Interleukin-1 receptor-associated kinase 4 (IRAK4, Homo sapiens, UniProt Q9NWZ3)
P2RY14: P2Y purinoceptor 14 (P2RY14, Homo sapiens, UniProt Q15391)

CNS(=O)(=O)c1ccc(Nc2ncc(C(F)(F)F)c(N3CCC[C@](C)(O)C3)n2)c(C)c1  remaining binding (Serine/threonine-protein kinase ULK1 (ULK1, Homo sapiens, UniProt O75385); binding, competition with immobilised ligand; 1 µM): 11%
CCC(=O)NS(=O)(=O)c1ccc(-c2c(-c3ccccc3)noc2C)cc1  ΔTm (Nuclear receptor subfamily 4 group A member 2; thermal stability, DSF; 100 µM): -1.15 °C
CNC(=O)c1ccccc1Nc1nc(Nc2ccc(CO)nc2)ncc1Cl  remaining activity (IRAK4; enzyme activity, inhibitor, radiometric; 1 µM): 1.87%
O=C(COc1ccc(Br)cc1)N[C@@H](Cc1c[nH]c2ccccc12)C(=O)O  inhibition (P2RY14; cAMP, antagonist; HEK293; 0.1 µM): 39%
CCC(C)(C)C(=O)O[C@H]1C[C@@H](C)C=C2C=C[C@H](C)[C@H](CC[C@@H]3C[C@@H](O)CC(=O)O3)[C@H]21  ΔTm (Nuclear receptor subfamily 4 group A member 2; thermal stability, DSF; 100 µM): -11 °C
CCCCC(=O)Nc1ccc(-c2ccc3ncn(CCC)c(=O)c3c2)cn1  remaining binding (Cyclin-dependent kinase-like 1 (CDKL1, Homo sapiens, UniProt Q00532); binding, competition with immobilised ligand; 0.5 µM): 75%
CNC(=O)c1ccccc1Nc1nc(Nc2ccc(CO)cc2)ncc1Cl  remaining activity (IRAK4; enzyme activity, inhibitor, radiometric; 1 µM): 1.39%
CC(C)OC(=O)[C@H](Cc1c[nH]c2ccccc12)NC(=O)c1ccc2ccccc2n1  inhibition (P2RY14; cAMP, antagonist; HEK293; 0.1 µM): 55.4%
C#Cc1cnc(Nc2ccnc(CO)c2)nc1Nc1ccccc1S(C)(=O)=NC#N (stereo not shown)  remaining activity (IRAK4; enzyme activity, inhibitor, radiometric; 1 µM): 1.36%
COCCOCc1ccc(-c2cc3onc(-c4ccccc4)c3c(=O)n2C)cc1  ΔTm (Nuclear receptor subfamily 4 group A member 2; thermal stability, DSF; 100 µM): -0.54 °C
CC(C)OC(=O)[C@H](Cc1c[nH]c2ccccc12)NC(=O)COc1ccc(F)cc1  inhibition (P2RY14; cAMP, antagonist; HEK293; 0.1 µM): 12.1%
CCN(CC)CCCC(C)Nc1ccnc2cc(Cl)ccc12 (stereo not shown)  ΔTm (Nuclear receptor subfamily 4 group A member 2; thermal stability, DSF; 100 µM): 0.14 °C
C[C@H](NC(=O)C(=O)Nc1ccccc1C(C)(C)C)C(=O)N[C@@H](CC(=O)O)C(=O)COc1c(F)c(F)cc(F)c1F  kinact/KI (Caspase-1 (CASP1, Homo sapiens, UniProt P29466); enzyme activity, inhibitor): 2.42e+06 M⁻¹ s⁻¹
CCCCCCCC(=O)c1c(O)cc(O)cc1CC(=O)OCC  ΔTm (Nuclear receptor subfamily 4 group A member 2; thermal stability, DSF; 100 µM): -3.11 °C
N#Cc1ccc(NC(=O)Nc2ccccc2)cc1  remaining binding (TGF-beta receptor type-1 (TGFBR1, Homo sapiens, UniProt P36897); cell-free assay, competition with immobilised ligand; 25 µM): 81%
O=C(N[C@@H](Cc1c[nH]c2ccccc12)C(=O)O)c1cccs1  inhibition (P2RY14; cAMP, antagonist; HEK293; 0.1 µM): 68%
C#Cc1cc(-c2cc(Nc3nc(N[C@@H](C)c4ccc(F)cn4)ncc3Cl)n[nH]2)ccc1C=O  inhibition (Tyrosine-protein kinase JAK3 (JAK3, Homo sapiens, UniProt P52333); enzyme activity, inhibitor; 0.2 µM): 82.1%
CC(C)OC(=O)[C@H](Cc1c[nH]c2ccccc12)NC(=O)C1COc2ccccc2O1 (stereo partly shown)  inhibition (P2RY14; cAMP, antagonist; HEK293; 0.1 µM): 9.84%
NC/C(=C\F)COc1cccc(Cn2c(=S)[nH]c(=O)c3[nH]cnc32)c1  remaining activity (Eosinophil peroxidase (Homo sapiens, UniProt P11678); enzyme activity, inhibitor; 10 µM): 90.7%
CC(C)OC(=O)[C@H](Cc1c[nH]c2ccccc12)NC(=O)c1cccs1  inhibition (P2RY14; cAMP, antagonist; HEK293; 0.1 µM): 70.3%
COc1ccc2oc(-c3ccc4nc(N)oc4c3)c/c(=N\c3ccccc3NC(=O)CCN)c2c1  remaining binding (Eukaryotic elongation factor 2 kinase (EEF2K, Homo sapiens, UniProt O00418); binding; 1 µM): 101%
C1=C/COCc2cc(ccc2OCCN2CCCC2)Nc2nccc(n2)-c2cccc(c2)COC/1  remaining signal (Tyrosine-protein kinase JAK3, JH1 (JAK3, Homo sapiens, UniProt P52333); cell-free assay; 0.1 µM): 7.2%
CC(C)n1c(/C=C/C(O)CC(O)CC(=O)O)c(-c2ccc(F)cc2)c2ccccc21 (stereo not shown)  ΔTm (Nuclear receptor subfamily 4 group A member 2; thermal stability, DSF; 100 µM): -0.62 °C
O=C(COc1ccc(C(F)(F)F)cc1)N[C@@H](Cc1c[nH]c2ccccc12)C(=O)O  inhibition (P2RY14; cAMP, antagonist; HEK293; 0.1 µM): 34.8%
COc1cccc2c(Nc3ccc4[nH]c(C(=O)N/N=C/c5ccc(SC)cc5)cc4c3)cc(C)nc12  ΔTm (Nuclear receptor subfamily 4 group A member 2; thermal stability, DSF; 100 µM): 0.02 °C
Cc1cc(O)c(-c2ccc([C@@H](C)CN(C)C)cc2)c2c1[nH]c(=O)c1sccc12  inhibition (Microtubule-associated serine/threonine-protein kinase 4 (MAST4, Homo sapiens, UniProt O15021); enzyme activity, inhibitor; 0.1 µM): 2%
CC(C)OC(=O)[C@H](Cc1c[nH]c2ccccc12)NC(=O)c1ccc2nccnc2c1  inhibition (P2RY14; cAMP, antagonist; HEK293; 0.1 µM): 89.6%
C=C1C(=O)O[C@@H]2C[C@@]3(C)CCCC(=C)[C@@H]3C[C@H]12  ΔTm (Nuclear receptor subfamily 4 group A member 2; thermal stability, DSF; 100 µM): -0.65 °C
